# Measured values published in PubChem BioAssay AID1738 (Vanderbilt High Throughput Screening Facility, 2009).
# Records with an inconclusive call do not appear. Calls of active or inactive are those of the source.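 The calls were made as follows: active = dose curve fitted or showing a partial trend in at least two of three replicates; inactive = fewer than two replicates fitted or trending.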
# System: parental HEK293, Na-free buffer, Tl+ flux FluoZin2
# Test: parental HEK thallium flux modulation in sodium-free buffer, dose response, counter-screen for KCC2 modulator project, HEK cells, counterscreen 3 (AID 1738)
# Summary of the method: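 Assay system – parental HEK cells, FluoZin2-AM dye · Probe or stimulus – thallium stimulus, pH 7.3 · Dosing – 11 points, 3-fold steps, from 30 µM · Detection – fluorescence, 480/540 nm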
row,SMILES,EC50
1,COc1ccc(N2C(=S)N=C(Nc3cccc(C)c3)C23CCCCC3)cc1,0.92 µM
2,Fc1cccc(F)c1/C=N/NC(=S)Nc1cccnc1,8.33 µM (inactive)
3,O=C1OC(c2ccc(O)cc2)(c2ccc(O)cc2)c2ccccc21,15.4 µM (inactive)
4,CC(C)c1ccc(OCC(=O)NNC(=O)c2cnccn2)cc1,16.4 µM (inactive)
5,O=c1c2ccccc2[nH]c(=S)n1CCN1CCC(=C(c2ccc(F)cc2)c2ccc(F)cc2)CC1,4.82 µM (inactive)
6,N=C1SCC(=O)N1c1ncc(Cc2cccc(Cl)c2)s1,4.43 µM (inactive)
7,COc1cc(NC(=S)NC(=O)c2ccco2)ccc1NC(=O)C(C)C,3.63 µM (inactive)
8,Oc1ccccc1/C=N/Nc1nc2ccccc2o1,9.46 µM (inactive)
9,O=C(NC(=S)Nc1nc(-c2cccc([N+](=O)[O-])c2)cs1)c1cc(Cl)ccc1Cl,22.4 µM (inactive)
10,CNC(=O)C(=O)Nc1nc(C23CC4CC(CC(C4)C2)C3)cs1,0.0611 µM
11,NC(=S)N=Nc1c(O)n(Cc2ccccc2)c2ccccc12,0.0719 µM (inactive)
12,Cc1onc(-c2ccccc2Cl)c1C(=O)NC(=S)Nc1ccc(C(C)C)cc1,0.262 µM
13,COC(=O)[C@@H](NC(=O)O[C@@H]1C(=O)c2ccc(OC)cc2O[C@H]1c1cccc(C(F)(F)F)c1)C(C)C,8.16 µM (inactive)
14,CCOc1cccc(C(=O)NC(=S)Nc2cccc(C)c2)c1,0.345 µM
15,COc1ccccc1N1CCN(C(=S)NC(=O)/C=C/c2ccccc2)CC1,1.14 µM (inactive)
